Read-outs that look alike come from different tables or passages of the source.
Experiments:
[1] = test system: TAR-RNA; experiment: Gel retardation assay; format: binding, HIV-1; conditions: compared with PNATAR–penetratin and PNATAR–tat conjugates; data not shown
[2] = test system: VSV-G pseudotyped HIV-1 virions; conditions: 1 h
[3] = test system: CEM cells; experiment: Uptake kinetics with 125I-labeled conjugates; format: cell-based; conditions: slope of Hill plot of uptake data, 125I-labeled conjugate, room temperature, 30 s
Method in brief: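 125I-labeled conjugate purified by gel filtration and C18 reverse phase, quantified at A260, and specific radioactivity set with unlabeled conjugate. 1 × 10^6 CEM cells exposed to varying concentrations at room temperature for 30 s, then filtered on glass fiber, washed with PBS. Internalized conjugate measured by gamma counting from specific radioactivity; nH taken from Hill plot slope.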

[4] = test system: VSV-G pseudotyped HIV-1 in CEM cells

Compound | binding pattern to TAR-RNA in gel shift assay [1] | IC50 [2] | Hill coefficient (nH) of uptake [3] | inhibition of HIV-1 replication [4] | inhibition of HIV-1 replication (words) [4] | IC50 ([4]; VSV-G pseudotyped in CEM cells, 48 h) | IC50 ([4]; read-out: Antiviral efficacy IC50)
Ac-Cys-TCC-CAG-GCT-CAG-ATC-T [PNATAR] | same binding pattern |  |  |  |  |  | 
CC(=O)N[C@@H](CSSC[C@H](N)C(=O)NCC(=O)N[C@@H](CCCNC(=N)N)C(=O)N[C@@H](CCCCN)C(=O)N[C@@H](CCCCN)C(=O)N[C@@H](CCCNC(=N)N)C(=O)N[C@@H](CCCNC(=N)N)C(=O)N[C@@H](CCC(N)=O)C(=O)N[C@@H](CCCNC(=N)N)C(=O)N[C@@H](CCCNC(=N)N)C(=O)N[C@@H](CCCNC(=N)N)C(=O)N1CCC[C@H]1C(=O)N1CCC[C@H]1C(=O)N[C@@H](CCC(N)=O)C(=O)O)C(=O)NCCN(CC(=O)NCCN(CC(=O)NCCN(CC(=O)NCCN(CC(=O)NCCN(CC(=O)NCCN(CC(=O)NCCN(CC(=O)NCCN(CC(=O)NCCN(CC(=O)NCCN(CC(=O)NCCN(CC(=O)NCCN(CC(=O)NCCN(CC(=O)NCCN(CC(=O)NCCN(CC(=O)NCCN(CC(N)=O)C(=O)Cn1cc(C)c(=O)[nH]c1=O)C(=O)Cn1ccc(N)nc1=O)C(=O)Cn1cc(C)c(=O)[nH]c1=O)C(=O)Cn1cnc2c(N)ncnc21)C(=O)Cn1cnc2c(=O)[nH]c(N)nc21)C(=O)Cn1cnc2c(N)ncnc21)C(=O)Cn1ccc(N)nc1=O)C(=O)Cn1cc(C)c(=O)[nH]c1=O)C(=O)Cn1ccc(N)nc1=O)C(=O)Cn1cnc2c(=O)[nH]c(N)nc21)C(=O)Cn1cnc2c(=O)[nH]c(N)nc21)C(=O)Cn1cnc2c(N)ncnc21)C(=O)Cn1ccc(N)nc1=O)C(=O)Cn1ccc(N)nc1=O)C(=O)Cn1ccc(N)nc1=O)C(=O)Cn1cc(C)c(=O)[nH]c1=O [PNATAR–tat-peptide] |  | 0.037 µM |  |  |  |  | 
CC[C@H](C)[C@H](NC(=O)[C@H](CCCCN)NC(=O)[C@@H](NC(=O)[C@H](CCC(N)=O)NC(=O)[C@H](CCCNC(=N)N)NC(=O)[C@@H](N)CSSC[C@H](NC(C)=O)C(=O)NCCN(CC(=O)NCCN(CC(=O)NCCN(CC(=O)NCCN(CC(=O)NCCN(CC(=O)NCCN(CC(=O)NCCN(CC(=O)NCCN(CC(=O)NCCN(CC(=O)NCCN(CC(=O)NCCN(CC(=O)NCCN(CC(=O)NCCN(CC(=O)NCCN(CC(=O)NCCN(CC(=O)NCCN(CC(N)=O)C(=O)Cn1cc(C)c(=O)[nH]c1=O)C(=O)Cn1ccc(N)nc1=O)C(=O)Cn1cc(C)c(=O)[nH]c1=O)C(=O)Cn1cnc2c(N)ncnc21)C(=O)Cn1cnc2c(=O)[nH]c(N)nc21)C(=O)Cn1cnc2c(N)ncnc21)C(=O)Cn1ccc(N)nc1=O)C(=O)Cn1cc(C)c(=O)[nH]c1=O)C(=O)Cn1ccc(N)nc1=O)C(=O)Cn1cnc2c(=O)[nH]c(N)nc21)C(=O)Cn1cnc2c(=O)[nH]c(N)nc21)C(=O)Cn1cnc2c(N)ncnc21)C(=O)Cn1ccc(N)nc1=O)C(=O)Cn1ccc(N)nc1=O)C(=O)Cn1ccc(N)nc1=O)C(=O)Cn1cc(C)c(=O)[nH]c1=O)[C@@H](C)CC)C(=O)N[C@@H](Cc1c[nH]c2ccccc12)C(=O)N[C@@H](Cc1ccccc1)C(=O)N[C@@H](CCC(N)=O)C(=O)N[C@@H](CC(N)=O)C(=O)N[C@@H](CCCNC(=N)N)C(=O)N[C@@H](CCCNC(=N)N)C(=O)N[C@@H](CCSC)C(=O)N[C@@H](CCCCN)C(=O)N[C@@H](Cc1c[nH]c2ccccc12)C(=O)N[C@@H](CCCCN)C(=O)N[C@@H](CCCCN)C(=O)O [PNATAR–penetratin] |  | 0.028 µM | 1.8 | ~50% | did not inhibit | 0.8 µM | 0.8 µM

— PMC1182329 (Nucleic Acids Research, 2005)
